Screening data: PubChem BioAssay, Johns Hopkins Ion Channel Center
This is a sample that favours compounds with a hit; in the whole collection about 3.5% have one here.
RGS4 act – RGS4 potentiators or activators, primary screen, cell-based, HEK293 M3R inducible RGS4, calcium flux; AID 463111, 2010; carbachol calcium flux Fluo4; active compounds read low; actives 0.92% (n = 310,000); B-score at 10 µM;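 active = B-score of the integrated calcium signal more than 4 SD below the library mean, with starting fluorescence not abnormally high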;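 note: negative B-score means reduced calcium response which marks RGS4 activation or potentiation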
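Material: M3R-expressing HEK293 line, RGS4 induced by doxycycline | Schedule: Overnight RGS4 induction, 30 min dye load 37 °C, 20 min compound RT | Measured by: Fluo4 fluorescence kinetic imaging of calcium | Read-out: Integrated calcium ratio converted to B score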
RGS4 inh – RGS4 inhibitors, primary screen, cell-based, HEK293 M3R inducible RGS4, calcium flux | Regulator of G-protein signaling 4 (Homo sapiens), P49798 | Fluo-4 calcium flux; active compounds read high; triggered by carbachol at its EC20 | B-score at 10 µM | actives 0.45% (n = 310,000) | AID 463165, 2010;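 active = B-score, a plate-corrected calcium signal, over three deviations above library mean, with baseline fluorescence within five deviations of library mean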;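 note: RGS4 expression induced by doxycycline in cells with stable M3 receptor; B-score is computed from the integrated fluorescence ratio over baseline after carbachol; higher B-score means a larger calcium signal and so more RGS4 inhibition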
Target sequence (P49798 whole entry, looked up): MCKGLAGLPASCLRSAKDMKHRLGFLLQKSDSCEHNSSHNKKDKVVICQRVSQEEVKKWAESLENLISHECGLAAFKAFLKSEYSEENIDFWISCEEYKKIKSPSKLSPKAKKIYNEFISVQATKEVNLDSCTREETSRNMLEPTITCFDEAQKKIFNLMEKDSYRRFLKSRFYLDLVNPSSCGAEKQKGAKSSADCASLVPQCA
MrgX1 agonist – agonists of human MrgX1 receptor, primary screen, HEK293 cells, Fluo-4 calcium flux. actives 0.44% (n = 310,000). B-score at 10 µM. Mas-related G-protein coupled receptor member X1 (Homo sapiens), Q96LB2. Fluo-4 calcium fluorescence, agonist mode; active compounds read high;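 active = calcium response B-score plate-corrected fluorescence ratio at least 3 library SD, with starting fluorescence B-score inside 5 SD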
Target sequence (Q96LB2 whole entry, looked up): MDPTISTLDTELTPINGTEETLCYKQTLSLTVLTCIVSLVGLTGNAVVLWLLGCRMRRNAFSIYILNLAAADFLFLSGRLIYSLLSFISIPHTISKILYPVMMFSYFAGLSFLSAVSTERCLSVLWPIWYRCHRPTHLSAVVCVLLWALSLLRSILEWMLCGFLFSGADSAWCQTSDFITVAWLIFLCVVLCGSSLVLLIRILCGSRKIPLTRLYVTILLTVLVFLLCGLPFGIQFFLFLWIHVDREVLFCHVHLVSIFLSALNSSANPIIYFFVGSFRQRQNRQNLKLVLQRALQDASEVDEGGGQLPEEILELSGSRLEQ
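times = overnight plating, then 30 min 37 °C plus 30 min room-temperature dye loading | assay system = stable human MrgX1 HEK293 cell line | input = fifteen thousand cells per well | signal = kinetic calcium dye fluorescence, Fluo-4 NW | dosing = compound delivered in addition one of three | read-out = B-scored fluorescence response ratio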
MrgX1 PAM – positive allosteric modulators of MrgX1, primary screen, HEK293 cells, Fluo-4 calcium flux; actives 0.63% (n = 310,000); Mas-related G-protein coupled receptor member X1 (Homo sapiens), Q96LB2; AID 588675, 2011; B-score at 10 µM; FDSS; active compounds read high;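 active = plate-corrected calcium response at least 3 library SD above typical, normal starting fluorescence, not activating the receptor alone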;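 note: compound read alongside a low EC10 to EC30 dose of BAM8-22 agonist; peak minus trough fluorescence over baseline measured at the second addition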
MrgX1 antag – antagonists of human MrgX1 receptor, primary screen, HEK293 cells, Fluo-4 calcium flux | BAM8-22 antagonism; active compounds read low | B-score at 10 µM | actives 1.3% (n = 310,000) | AID 588676, 2011;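 active = calcium-response B-score plate-corrected more than 3 library SD below zero, starting fluorescence within 5 deviations, no agonist response on first addition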;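 note: peak minus trough fluorescence over baseline after final BAM8-22 challenge near maximal dose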
* hit, by the source's call; i = inactive; x = not tested or not shown.

SMILES	RGS4 act	RGS4 inh	MrgX1 agonist	MrgX1 PAM	MrgX1 antag
CC1(C)CCCN(C(=O)N2c3ccccc3Sc3ccccc32)C1	-9.2*	i	i	i	i
Cc1cccc(-n2c(SCc3cc(=O)n4ccsc4n3)nc3ccccc32)c1	-7.4*	i	i	i	i
COc1cccc(CN2CCN(C(=O)c3ccco3)CC2)c1	i	i	i	i	i
CCN(CC)CCNC(=O)CCc1c(C)nc2c(c(C)nn2-c2ccc(C)c(C)c2)c1C	-7*	i	i	i	i
COc1ccc(-c2[nH]ncc2CN2CCN(C(=O)c3ccco3)CC2)cc1F	i	i	i	i	i
COc1ccc(NC(=O)CSc2nnc3ccc(-c4ccccn4)nn23)cc1OC	i	i	i	i	i
CCCCCCCCCCOC(=O)Cn1c(COc2cccc(C)c2)[n+](C)c2ccccc21	-8.5*	i	i	i	-5.9*
COc1ccc(NC(=O)COC(=O)c2ccc(OCc3ccccc3Cl)c(OC)c2)c(OC)c1	i	i	i	i	-6*
Cc1cc(C(=O)NNS(=O)(=O)c2ccc(F)cc2)nn1C(C)(C)C	i	i	i	i	i
COc1ccc(CCNC(=O)c2ccc(CN3CCC(Cc4ccccc4)CC3)cc2)cc1OC	i	i	i	i	-5.2*
O=C(CSc1nnc(CNC(=O)c2cccs2)o1)Nc1ccc(F)cc1F	i	i	i	i	i
Cc1ccc(-n2cc(-c3ccc([N+](=O)[O-])cc3)[nH]c2=S)c(C)c1	i	i	i	9.7*	i
CCCCNC(=O)COC(=O)CCC(=O)c1ccc(F)cc1	i	i	i	i	-6.1*
O=C(NCc1ccco1)c1sc(=S)n2c1[nH]c(=O)c1ccccc12	i	i	57*	i	i
O=C(Nc1cccc(-c2csc(Nc3ccccc3)n2)c1)c1ccccc1	-7.3*	i	i	i	i
CN1CCCN(C(=O)c2cc(-c3ccc(Cl)c(Cl)c3Cl)nc3ccccc23)CC1	i	i	41*	i	i
CCCCc1nc2ccccc2c(=O)n1NC(=O)c1c(O)c2ccccc2n(C)c1=O	i	i	i	i	-5.8*
Cc1c(N=Cc2ccc(O)c(Br)c2)cccc1[N+](=O)[O-]	i	i	i	i	i
COc1ccc(C(=O)c2ccc(Cl)cc2)cc1	i	i	i	i	i
COc1cc(/C=C2\SC(=S)N(NC(=O)c3cccnc3)C2=O)ccc1O	i	i	i	i	-6.7*
CS(=O)(=O)N1N=C(c2ccc3nccnc3c2)CC1c1ccccc1 (configuration not stated)	i	i	i	6.5*	i
O=C(C1CCN(S(=O)(=O)c2cccs2)CC1)N1CCc2ccccc2C1	i	i	i	i	i
O=c1cc(N2CCCCC2)c(-c2ccccc2)nn1Cc1ccccc1Cl	-7.1*	i	i	i	i
O=C(Nc1ccc(Cl)cc1)[C@@H]1[C@@H]2C(=O)N(c3ccc(Cl)cc3Cl)C(=O)[C@@H]2[C@H]2C=CC=NN21	i	i	i	i	-5.1*
O=C(NCN1CCOCC1)c1cnccn1	i	i	i	i	i
SMILES	RGS4 act	RGS4 inh	MrgX1 agonist	MrgX1 PAM	MrgX1 antag
O=C(NCc1ccco1)c1cc2c(s1)CCCCC2	-7.1*	i	i	i	i
Cc1ccc(S(=O)(=O)N2CCC(C(=O)N/N=C/c3cccnc3)CC2)cc1	i	i	i	i	-5.2*
O=[N+]([O-])c1cc([N+](=O)[O-])c(Oc2c(F)ccc(F)c2F)cc1NN1CCCCC1	-7.2*	i	i	i	i
O=C(NCc1ccccc1)c1onc(CSc2ccc(F)c(F)c2)c1C(=O)NCc1ccccc1	i	i	i	i	i
O=C(c1ccco1)N1CCN(Cc2nnc(-c3cccc(Cl)c3)o2)CC1	i	i	i	i	i
COc1cc(/C=C2/C(=O)c3cccc([N+](=O)[O-])c3C2=O)c(Br)cc1O	x	x	35*	i	i
CN(c1ccc(Cl)cc1)S(=O)(=O)c1nnc(NC(=O)C(C)(C)C)s1	i	i	i	i	i
CCN(CC)CCNC(=O)c1ccc(NC(=O)c2ccccc2-c2ccc(C(F)(F)F)cc2)cc1	-9.5*	i	i	i	i
CCOC(=O)COc1nc(-c2ccco2)cc(-c2ccco2)c1C#N	-7.2*	i	i	i	i
Cc1ccc(/C=N/NC(=O)c2cccc(NC(=O)c3ccccc3Cl)c2)o1	i	i	i	i	i
COC(=O)[C@H](Cc1ccccc1)NC(=O)NCc1ccc(C)cc1	i	i	i	i	i
CCOC(=O)c1nc(Nc2cc(Cl)ccc2OC)c2ccccc2n1	i	i	i	i	i
COC(=O)c1sc(-c2ccc(Cl)cc2)cc1NC(=O)c1ccccc1C(=O)O	i	i	i	i	i
CNCCOc1ccccc1-c1ccccc1	i	i	i	i	i
O=C(Cc1ccccc1F)Nc1cc(Cl)ccc1N1CCCC1	i	i	i	i	i
CCOc1ccc(NC(=O)c2ccc(NS(=O)(=O)c3cccs3)cc2)cc1	i	i	i	i	i
CC(=O)Nc1ccccc1OCC(=O)c1cc(C)n(Cc2cccs2)c1C	i	i	48*	i	i
N#C/C(=C\c1cccnc1)c1nc2c(s1)CCCC2	i	i	i	i	-5.5*
Cc1ccccc1CN1C(=O)c2ccccc2S(=O)c2ccc(C(=O)NCCCN3CCOCC3)cc21 (configuration not stated)	i	i	i	i	i
Cc1ccc(C(C)C)c(OCCN(C)C)c1	-7.1*	i	i	i	i
